Consider 15 molecules from ChEMBL document CHEMBL3779882, “The cysteine releasing pattern of some antioxidant thiazolidine-4-carboxylic acids” (Eur J Med Chem, 2016).

Format in all cases: physicochemical
Data set [1] is described as follows: Chemical stability in 5% aqueous DMSO assessed as compound remaining at 20 uM measured immediately post treatment by HPLC analysis. As to conditions: read-out: Stability. In a few lines:
(§1)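 Ring opening followed by reversed-phase HPLC-DAD on a C18 column (4.6 × 250 mm). Mobile phase water:acetonitrile 30:70 at 0.5 ml/min, 25°C. Detection at 254 nm, 5 μL injections. Cysteine release tracked from the peak of the aldehyde freed by ring cleavage. Injections made right after dissolution and again after 50 min.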

A short description of data set [2]: Chemical stability in 0.1 M phosphoric acid at pH 2 assessed as compound remaining at 20 uM after 50 mins by HPLC analysis. The note with it: read-out: Stability. In a few lines: as §1
Data set [3] is described as follows: Antioxidant activity assessed as DPPH free radical scavenging activity treated with 5% DMSO after 50 mins. Put shortly:
(§2)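 Samples serially diluted from 6.75 μM to 1000 μM; BHT reference at 125–2000 μM. Sample added to 0.1 mM DPPH solution in 1:5 volume ratio. Kept in the dark at RT for 50 min, then absorbance read at 517 nm. Triplicates. Scavenging % = [1−(A_average−A_blank)/(A_control−A_blank)]×100. IC50 reported in μM as the level scavenging 50% of radical.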
On the technique in general: The DPPH test is a chemical assay of radical scavenging.

A short description of data set [4]: Antioxidant activity assessed as cupric ion reducing activity treated with 5% DMSO measured as ratio of sample to trolox molar extinction coefficient after 20 mins by CUPRAC assay. In a few lines: (§3)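 Reagents prepared separately: 10 mM CuSO4, 7.5 mM neocuproine and 1 M ammonium acetate buffer pH 7.0. Samples serially diluted from 6.75 μM to 1000 μM; Trolox reference at 10–70 μM. Each concentration run in triplicate. Incubated at 50°C for 20 min, then absorbance read at 450 nm for Cu(I)-neocuproine. TEAC = ε_sample/ε_Trolox.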

Data set [5] can be described thus: Chemical stability in 0.1 M phosphoric acid at pH 2 assessed as compound remaining at 20 uM measured immediately post treatment by HPLC analysis. The note with it: read-out: Stability. Put shortly:
as §1

A short description of data set [6]: Chemical stability in MeOH solution assessed as compound remaining at 20 uM after 20 mins by HPLC analysis.
Data set [7] is described as follows: Chemical stability in MeOH solution assessed as compound remaining at 20 uM measured immediately post treatment by HPLC analysis. As to conditions: read-out: Stability. Put shortly: as §1
Data set [8] in a line: Chemical stability in PBS buffer assessed as compound remaining at 20 uM after 50 mins by HPLC analysis. As to conditions: read-out: Stability. In a few lines:
as §1

The nature of data set [9]: Antioxidant activity assessed as DPPH free radical scavenging activity treated with methanol after 50 mins. In a few lines:
as §2

Data set [10] is described as follows: Chemical stability in PBS buffer assessed as compound remaining at 20 uM after 20 mins by HPLC analysis. The note with it: read-out: Stability.
The nature of data set [11]: Chemical stability in PBS buffer assessed as compound remaining at 20 uM measured immediately post treatment by HPLC analysis. As to conditions: read-out: Stability. In a few lines: as §1
The nature of data set [12]: Chemical stability in 5% aqueous DMSO assessed as compound remaining at 20 uM after 50 mins by HPLC analysis. As to conditions: read-out: Stability. In a few lines: as §1
Data set [13] is described as follows: Chemical stability in 0.1 M phosphoric acid at pH 2 assessed as compound remaining at 20 uM after 20 mins by HPLC analysis. The note with it: read-out: Stability.
A short description of data set [14]: Chemical stability in MeOH solution assessed as compound remaining at 20 uM after 50 mins by HPLC analysis. In a few lines: as §1
A short description of data set [15]: Antioxidant activity assessed as cupric ion reducing activity treated with MeOH solution measured as ratio of sample to trolox molar extinction coefficient after 20 mins by CUPRAC assay. In a few lines:
as §3

A short description of data set [16]: Chemical stability in 5% aqueous DMSO assessed as compound remaining at 20 uM after 20 mins by HPLC analysis. The note with it: read-out: Stability.

On to `Cc1ccccc1C1N[C@H](C(=O)O)CS1` (mixture of isomers), for which the remaining at 0 min, 20 µM was determined as 6.8% in [1], 12.9% in data set [5], 4% in data set [7] and 15.2% in data set [11]. Besides, the results for the remaining at 50 min, 20 µM in [2], in [8] and in data set [12] were 10.1%, 8.9% and 5.6%, respectively. Moreover, the half-maximal inhibitory concentration (IC50) is 39 µM in data set [3] (read-out: IC50) and 46.1 µM in data set [9]. Besides, the Ratio in [4] is listed as 0.75; in data set [15], 0.57. Besides, the Stability is 4.1% in data set [6] and 4.2% in data set [14]. Further, the remaining at 20 min, 20 µM came to 11.3% in data set [10], 11.3% in data set [13] and 5.9% in [16].
On to `O=C(O)[C@@H]1CSC(c2ccc(Cl)cc2)N1` (mixture of isomers), for which the IC50 result in data set [3] was “ND(Insoluble)”. Besides, the Ratio entry in data set [4] is “ND(Insoluble)”; in data set [15] it was 1.52.
With `COc1ccccc1C1N[C@H](C(=O)O)CS1` (mixture of isomers), the remaining at 0 min, 20 µM in data set [1] amounted to 82.8%; in data set [5], 92.9%; in data set [7], 100%; in [11], 82.5%. The remaining at 50 min, 20 µM in [2] was determined as 67.6%; in [8] it was 21%; in data set [12] it was 26.8%. The figures for the half-inhibitory concentration (IC50) in data set [3] (read-out: IC50) and in data set [9] were 29.5 µM and 343 µM, respectively. Moreover, the values for the Ratio in [4] and in [15] were 0.79 and 0.96, respectively. In addition, the results for the Stability in data set [6] and in data set [14] were 98.6% and 97.3%, respectively. For the same molecule, the values for the remaining at 20 min, 20 µM in [10], in data set [13] and in data set [16] were 34%, 78.9% and 43.9%, respectively.
`N[C@@H](CS)C(=O)O` [CYSTEINE]: the IC50 in [3] (read-out: IC50) stood at 18.4 µM; in [9], 19.2 µM. For the same molecule, the Ratio in data set [4] worked out at 0.49; in data set [15], 0.63.
Regarding `O=C(O)[C@@H]1CSC(c2cccc(Cl)c2)N1` (mixture of isomers), the IC50 result in [3] was “ND(Insoluble)”. Besides, the Ratio entry in [4] is recorded as “ND(Insoluble)”; in [15] it was 1.5.
With `O=C(O)[C@@H]1CSC(c2cccc(Cl)c2Cl)N1` (mixture of isomers), the remaining at 0 min, 20 µM in [1] is 17.8%; in [5] it was 21.7%; in data set [7], 15.5%; in data set [11], 15.3%. Moreover, the remaining at 50 min, 20 µM was 14.2% in data set [2], 17.9% in data set [8] and 15.7% in [12]. In addition, the IC50 in data set [3] (read-out: IC50) worked out at 61.7 µM; in data set [9] it was 46.2 µM. Besides, the figures for the Ratio in data set [4] and in data set [15] were 0.99 and 0.93, respectively. For the same molecule, the Stability in [6] is recorded as 25.2%; in data set [14], 38.2%. The figures for the remaining at 20 min, 20 µM in [10], in [13] and in data set [16] were 17.4%, 17.5% and 16.6%, respectively.
For `O=C(O)[C@@H]1CSC(c2c(F)cccc2F)N1` (mixture of isomers), the remaining at 0 min, 20 µM in [1] is 53.8%; in data set [5] it was 96.2%; in data set [7], 100%; in [11], 79.4%. The remaining at 50 min, 20 µM amounted to 54.8% in data set [2], 46.9% in [8] and 38.2% in [12]. Also, the IC50 in [3] (read-out: IC50) was found to be 38.3 µM; in data set [9], 343 µM. Besides, the Ratio in [4] is listed as 1.05; in data set [15] it was 0.83. Besides, the Stability in [6] was 99.4%; in [14], 98.2%. Moreover, the remaining at 20 min, 20 µM in data set [10] was 61.1%; in data set [13], 72.3%; in data set [16], 39.2%.
As for `O=C(O)[C@@H]1CSC(c2cccc(F)c2F)N1` (mixture of isomers), the remaining at 0 min, 20 µM in [1] came to 83.7%; in [5], 87.3%; in data set [7], 100%; in [11] it was 92.7%. The remaining at 50 min, 20 µM was determined as 43.5% in data set [2], 50.1% in data set [8] and 28.7% in [12]. Also, the IC50 in [3] (read-out: IC50) is 46.8 µM; in [9] it was more than 1000 µM. Further, the Ratio worked out at 0.84 in data set [4] and 0.83 in data set [15]. For the same molecule, the Stability in data set [6] amounted to 100%; in [14], 98.8%. For the same molecule, the remaining at 20 min, 20 µM was determined as 69.3% in [10], 64.6% in data set [13] and 50% in [16].
On to `O=C(O)[C@@H]1CSC(c2ccccc2Br)N1` (mixture of isomers), for which the remaining at 0 min, 20 µM in data set [1] is 19%; in data set [5] it was 14.1%; in data set [7], 70.5%; in [11], 11.6%. Also, the remaining at 50 min, 20 µM in [2] was determined as 9.5%; in [8], 18.5%; in data set [12], 14.3%. Besides, the IC50 in data set [3] (read-out: IC50) was 37.7 µM; in data set [9], 39.1 µM. Also, the values for the Ratio in data set [4] and in [15] were 1 and 0.8, respectively. The values for the Stability in [6] and in data set [14] were 74% and 75.6%, respectively. The results for the remaining at 20 min, 20 µM in data set [10], in [13] and in data set [16] were 16.3%, 11.5% and 16.2%, respectively.
Take `N#Cc1ccccc1C1N[C@H](C(=O)O)CS1` (mixture of isomers): the 50% inhibitory concentration (IC50) in data set [3] (read-out: IC50) and in data set [9] was more than 1000 µM throughout. Besides, the Ratio entry in data set [4] and in data set [15] was “ND(Insoluble)” throughout.
Regarding `Cc1ccc(C2N[C@H](C(=O)O)CS2)cc1` (mixture of isomers), in data set [3], the IC50 entry is “ND(Insoluble)”. For the same molecule, the Ratio result in [4] is “ND(Insoluble)”; in data set [15] it was 1.22.
Take `Cc1cc(C(C)(C)C)c(O)c(C(C)(C)C)c1` [BUTYLATED HYDROXYTOLUENE]: the figures for the IC50 result in [3] and in [9] were “ND(Insoluble)” and 517 µM, respectively.
In the case of `O=C(O)[C@@H]1CSC(c2ccc([N+](=O)[O-])cc2)N1` (mixture of isomers), the IC50 result in data set [3] is “ND(Insoluble)”. Also, the Ratio result is on record as “ND(Insoluble)” in data set [4] and 0.74 in data set [15].
Turning to `COc1ccc(C2N[C@H](C(=O)O)CS2)cc1` (mixture of isomers), the IC50 result in data set [3] is listed as “ND(Insoluble)”. The Ratio result in data set [4] and in data set [15] was “ND(Insoluble)” in each case.
As to `O=C(O)[C@@H]1CSC(c2ccccc2)N1` (mixture of isomers), the remaining at 0 min, 20 µM stood at 76.3% in [1], 85% in data set [5], 96.1% in data set [7] and 78.4% in [11]. Moreover, the remaining at 50 min, 20 µM in data set [2] came to 49.9%; in data set [8] it was 13.8%; in data set [12], 13.8%. The IC50 in data set [3] (read-out: IC50) came to 45.2 µM; in data set [9], 844 µM. Further, the results for the Ratio in [4] and in data set [15] were 0.99 and 1.54, respectively. In addition, the figures for the Stability in data set [6] and in data set [14] were 95.7% and 95.4%, respectively. For the same molecule, the remaining at 20 min, 20 µM in data set [10] was found to be 27.8%; in [13] it was 62.4%; in [16] it was 27.8%.

The IC50 is the midpoint of a concentration-inhibition curve.
